According to ChEMBL document CHEMBL1156821, “Transforming rhinacanthin analogues from potent anticancer agents into potent antimalarial agents” (J Med Chem, 2010):
Activity calls are given as the source filed them. The rule behind the calls is not given here.

Columns and labels:
Plasmodium falciparum [1] = test: Antimalarial activity against multidrug-resistant Plasmodium falciparum K1 infected in erythrocytes after 48 hrs by [3H]hypoxanthine incorporation assay; type: functional, organism-based
In short: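 P. falciparum K1 (multidrug-resistant) was grown in RPMI 1640 with 20 mM HEPES, 32 mM NaHCO3, 10% […] human serum and 3% erythrocytes, at 37 C under 3% CO2. Early-ring cultures (1.5% erythrocytes, 1% parasitemia) were exposed to compound for 24 h at 0.1% final DMSO. [3H]hypoxanthine (0.5 μCi) was then added for a further 24 h, and incorporation was counted by scintillation. IC50 is the 50% growth reduction; values are the mean of six replicates; dihydroartemisinin was the reference.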

Vero = test: Cytotoxicity against African green monkey Vero cells by MTT assay; type: cell-based; details: Chlorocebus sabaeus
Saccharomyces cerevisiae [2] = test: Inhibition of Saccharomyces cerevisiae CK Cytochrome b-c1 complex assessed as DQH-induced reduction of cyt bc1 complex by redoxdifference spectra
Saccharomyces cerevisiae [3] = test: Inhibition of electron transfer from Q(o) site to iron cluster of Saccharomyces cerevisiae CK Cytochrome b-c1 complex assessed as DQH-induced reduction of cyt bc1 complex by redoxdifference spectra
In short: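 Purified yeast bc1 at 2 μM in 50 mM K-phosphate with 0.05% UM; inhibitors added at final 5 μM (test) or 40 μM (stigmatellin, antimycin A). Redox difference spectra recorded as decylubiquinol-reduced bc1-inhibitor complex minus protein-inhibitor complex.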

Plasmodium falciparum [4] = test: Inhibition of Cytochrome b-c1 complex in Plasmodium falciparum 3D7 cell free extracts assessed as decyclobiquinol-linked cytochrome c reduction by spectrophotometry
In short: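 Cell-free extract of P. falciparum 3D7 was made by 20 s sonication on ice and adjusted to 0.1 mg protein/mL by Bradford assay. Steady-state decylubiquinol/cytochrome c reductase activity was read at ε550-542nm at 21 C in 50 mM potassium phosphate pH 7.5 with 2 mM EDTA, 10 mM KCN and 30 μM equine cytochrome c. Reactions were started with 50 μM decylubiquinol, compound added without preincubation, DMSO ≤0.3%. IC50 came from four-parameter sigmoidal fits of three separate assays.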

[5] = Therapeutic index, ratio of IC50 for African green monkey (Cercopithecus aethiops) Vero cells to IC50 for multidrug-resistant Plasmodium falciparum K1; type: cell-based; details: read-out: Ratio IC50
[6] = Inhibition of wild type Saccharomyces cerevisiae CK Cytochrome b-c1 complex by spectrophotometry
In short: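 Purified bc1 from wild-type yeast strain CKWT grown in YPGal was diluted to 8 nM. Inhibitor was added before starting with 50 μM decylubiquinol; 550 nm read at room temperature. IC50 taken from a concentration series.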

[7] = Inhibition of Cytochrome b-c1 complex in Wistar rat liver microsomes assessed as decyclobiquinol-linked cytochrome c reduction by spectrophotometry; design: species or system Microsome
In short: (§1)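 Steady-state decylubiquinol/cytochrome c reductase in yeast mitochondrial membranes (YPD-grown at 28 C) or male Wistar rat (125-170 g) liver microsomes. bc1 set to 5 nM; 50 mM K-phosphate pH 7.5, 2 mM EDTA, 10 mM KCN, 30 μM equine cytochrome c. Start: 50 μM decylubiquinol. ε550-542nm read at 21 C; no preincubation, DMSO ≤0.3%. IC50 from four-parameter sigmoidal fit, three separate assays.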

[8] = Inhibition of Cytochrome b-c1 complex in yeast mitochondrial membrane assessed as decyclobiquinol-linked cytochrome c reduction by spectrophotometry; type: cell membranes, Saccharomyces cerevisiae; in short: as §1
[9] = Plasmodium falciparum, K1, read-out: IC50

Row | Compound | IC50 (Plasmodium falciparum [1]; [9]) [nM] | IC50 (Vero) [nM] | other results
1 | CCCCCCCC(=O)OCCCC1=C(O)C(=O)c2ccccc2C1=O | 5150 | – | –
2 | CCCC(=O)OCC(C)(C)CC1=C(O)C(=O)c2ccccc2C1=O | 910 | 73200 | –
3 | C[C@H]1[C@@H](O)O[C@@H]2O[C@@]3(C)CC[C@H]4[C@H](C)CC[C@@H]1[C@@]24OO3 [ARTENIMOL] | 3.5 | – | –
4 | CCC(C)CC(=O)OCC(C)(C)CC1=C(O)C(=O)c2ccccc2C1=O (centres undefined) | 190 | 2300 | –
5 | CCCCC(=O)OCC(C)(C)CC1=C(O)C(=O)c2ccccc2C1=O | 580 | 7840 | –
6 | CCCCCCCCC(=O)OCC(C)(C)CC1=C(O)C(=O)c2ccccc2C1=O | 500 | 150000 | –
7 | CC(=O)OCCCC1=C(O)C(=O)c2ccccc2C1=O | – | – | IC50 (Plasmodium falciparum [1]): Not Active
8 | CCC(CC)C(=O)OCC(C)(C)CC1=C(O)C(=O)c2ccccc2C1=O | 16600 | 104000 | –
9 | CC(C)C(=O)OCC(C)(C)CC1=C(O)C(=O)c2ccccc2C1=O | 910 | 123000 | –
10 | CC[C@H](C)C(=O)OCC(C)(C)CC1=C(O)C(=O)c2ccccc2C1=O | 110 | 570 | –
11 | CC(C)CC(=O)OCC(C)(C)CC1=C(O)C(=O)c2ccccc2C1=O | 410 | 550 | –
12 | CCC(C)C(=O)OCC(C)(C)CC1=C(O)C(=O)c2ccccc2C1=O (centres undefined) | 220 | 870 | –
13 | CCCCCCCCCCCCCCCCCC(=O)OCC(C)(C)CC1=C(O)C(=O)c2ccccc2C1=O | 133 | 15500 | –
14 | CCCCCCCCCCCC(=O)OCC(C)(C)CC1=C(O)C(=O)c2ccccc2C1=O | 900 | 249000 | –
15 | CCCCCCCCCCC(=O)OCC(C)(C)CC1=C(O)C(=O)c2ccccc2C1=O | 700 | > 233000 | –
16 | CCCCCC[C@H]1C(=O)O[C@H](C)[C@H](NC(=O)c2cccc(NC=O)c2O)C(=O)O[C@@H](C)[C@@H]1OC(=O)CC(C)C | – | – | Activity (Saccharomyces cerevisiae [2]): Active
17 | CCCCCCCC(=O)OCC(C)(C)CC1=C(O)C(=O)c2ccccc2C1=O | 130 | > 259000 | Activity (Saccharomyces cerevisiae [3]): Active; IC50 (Plasmodium falciparum [4]): 5.4 nM; selectivity ratio [5]: > 1990; IC50 [6]: 840 nM; IC50 [7]: 3000 nM; IC50 [8]: 16 nM
18 | C/C=C(C)/C=C/C=C/[C@H](OC)[C@@H](C)[C@@H](OC)[C@@H](C)CCc1oc2c(O)c(OC)cc(OC)c2c(=O)c1C [STIGMATELLIN] | – | – | Activity (Saccharomyces cerevisiae [3]): Active; IC50 [6]: 9.1 nM
19 | CCCC(C)C(=O)OCC(C)(C)CC1=C(O)C(=O)c2ccccc2C1=O (centres undefined) | 120 | 120 | –
20 | CCCCCCCCCCCCCC(=O)OCC(C)(C)CC1=C(O)C(=O)c2ccccc2C1=O | 32 | 58400 | Activity (Saccharomyces cerevisiae [3]): Active; IC50 (Plasmodium falciparum [4]): 8 nM; selectivity ratio [5]: 1830; IC50 [6]: 770 nM; IC50 [7]: 2500 nM; IC50 [8]: 79.6 nM
21 | CCCCCCC(=O)OCC(C)(C)CC1=C(O)C(=O)c2ccccc2C1=O | 810 | 99300 | –
22 | CC(=O)OCC(C)(C)CC1=C(O)C(=O)c2ccccc2C1=O | 10900 | 139000 | –
23 | CCC(=O)OCC(C)(C)CC1=C(O)C(=O)c2ccccc2C1=O | 4100 | 60100 | –
24 | CCCCCCCCCCCCCCCC(=O)OCC(C)(C)CC1=C(O)C(=O)c2ccccc2C1=O | 30 | 4410 | –
25 | CCCC(=O)OCCCC1=C(O)C(=O)c2ccccc2C1=O | – | – | IC50 (Plasmodium falciparum [1]): Not Active
26 | CCCCCCCCCC(=O)OCC(C)(C)CC1=C(O)C(=O)c2ccccc2C1=O | 720 | 203000 | –
27 | CCCCCCCC(=O)OCC1(CC2=C(O)C(=O)c3ccccc3C2=O)CCCCC1 | 2630 | – | –
28 | CCCCCC(=O)OCC(C)(C)CC1=C(O)C(=O)c2ccccc2C1=O | 1120 | 169000 | –
29 | CCCCCCC(C)C(=O)OCC(C)(C)CC1=C(O)C(=O)c2ccccc2C1=O (centres undefined) | 110 | 450 | –
